Shown are actives, neighbours in structure and some others; about 2.3% of the full set was active somewhere.
Mcl1 Noxa PPI = Mcl-1/Noxa binding inhibitors, primary screen, biochemical, TR-FRET, 1536-well. hit rate 1.5% among 220,000. inhibition, % at 21.7 µM. Induced myeloid leukemia cell differentiation protein Mcl-1 (Homo sapiens), Q07820. AID 1022, 2008. TR-FRET Mcl-1/Noxa peptide binding, 2 h;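 active means compounds that cut the protein-peptide binding signal by more than 50% relative to plate controls in a single-dose test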;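 further: His-tagged Mcl-1 with rhodamine Noxa BH3 peptide and terbium anti-His antibody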
Target sequence (Q07820 whole entry, looked up): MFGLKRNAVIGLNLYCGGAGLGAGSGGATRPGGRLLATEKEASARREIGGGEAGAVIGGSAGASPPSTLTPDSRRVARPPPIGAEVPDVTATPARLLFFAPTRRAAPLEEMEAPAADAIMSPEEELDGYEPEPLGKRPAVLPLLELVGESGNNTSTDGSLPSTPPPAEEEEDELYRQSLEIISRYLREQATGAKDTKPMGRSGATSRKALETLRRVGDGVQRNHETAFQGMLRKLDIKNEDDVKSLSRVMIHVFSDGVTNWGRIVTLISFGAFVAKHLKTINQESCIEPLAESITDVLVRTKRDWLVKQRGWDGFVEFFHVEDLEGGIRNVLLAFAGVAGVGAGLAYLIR
Pemphigus Ab inh = inhibitors of pemphigus antibody binding to DSG3, primary screen, biochemical, bead-based, flow cytometry, scFv-GFP | binding (percent of control), % at 10 µM | hit rate 0.48% among 310,000 | Desmoglein-3 (Homo sapiens), P32926 | DSG3-coupled beads, scFv-anti-DSG3-GFP binding; active compounds read low;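 active means binding more than 3 SD below its plate's average and above zero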;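 further: hits lower antibody fragment binding to DSG3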
Mcl-1 Bim block = inhibitors of Bim peptide binding to Mcl-1, primary screen, biochemical, bead-based flow cytometry, multiplex. Induced myeloid leukemia cell differentiation protein Mcl-1 (Homo sapiens), Q07820. Bim peptide-Mcl-1 binding. inhibition, % at 10 µM. hit rate 0.1% among 190,000. AID 1009, 2008; in the data active means inhibition above about 40%
Mcl1-Bid inh = Mcl-1/Bid binding inhibitors, primary screen, biochemical, TR-FRET, 1536-well | TR-FRET Mcl-1/Bid-Dy647 peptide binding | inhibition, % at 21.7 µM | hit rate 0.97% among 220,000;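 active means compounds that cut the binding signal by more than half at the single screening dose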;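 further: His-tagged Mcl-1 with europium anti-His antibody binding Bid BH3 peptide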
T cell HTS = modulators of CD8 T cell-vesicle binding, primary screen, mouse 2C CD8+ T cells, flow cytometry; 2C CD8+ T cell-vesicle binding; active compounds read low; response (vesicle binding), % at 7 µM; hit rate 0.068% among 330,000; AID 2052, 2009;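 active means response, share of CD8 T cells binding vesicles, and their 90th percentile fluorescence all below set limits, cut at about 80% in these data, passing the limit was not always enough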;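 further: values below 100% mean blocked vesicle binding to the CD8+ T cells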
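Assay system: 2C TCR transgenic mouse naive CD8+ T cells, MACS-purified | Read-out: CD8+ gate FL2 mean fluorescence as % of same-row positive control | Signal: High-throughput flow cytometry with anti-B7-1 and anti-CD8 staining | Timing: Binding step 1.5 h, 37 °C, antibody labelling 20 min, ice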
MCL1 BIM primary = inhibitors of MCL1 binding to BIM-BH3, primary screen, biochemical, fluorescence polarization. Induced myeloid leukemia cell differentiation protein Mcl-1 (Homo sapiens), Q07820. GST-MCL1 / FITC-Bim-BH3 fluorescence polarization. inhibition, % at 10.9 µM. hit rate 0.68% among 320,000;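 active means inhibition above the mean inhibition of all tested compounds plus 3 SD, set per campaign, cut at about 40% in these data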;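 further: higher means more loss of mP so more displacement of Bim peptide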
Hits are given with their value.

How did COc1cccc(NC(=O)CN2C(=O)NC3(CCCc4ccccc43)C2=O)c1 (centres undefined) do in these assays?
Pemphigus Ab inh: inactive; T cell HTS: inactive; MCL1 BIM primary: inactive

What do the screens show for `c1ccc(CSC2=NNC(c3ccccn3)S2)cc1` (centres undefined)?
Mcl1 Noxa PPI: inactive; Mcl1-Bid inh: inactive; T cell HTS: 68; MCL1 BIM primary: inactive

How did Cc1cc(-c2n[nH]c(=S)n2/N=C/c2ccc(Cl)c([N+](=O)[O-])c2)n[nH]1 do in these assays?
Mcl1 Noxa PPI: inactive; Pemphigus Ab inh: inactive; Mcl-1 Bim block: inactive; Mcl1-Bid inh: inactive; T cell HTS: inactive; MCL1 BIM primary: inactive

What do the screens show for `CC(C)NC(=O)CSc1nnc2sc3ccccc3n12`?
Mcl1 Noxa PPI: inactive; Pemphigus Ab inh: inactive; Mcl-1 Bim block: inactive; Mcl1-Bid inh: inactive; T cell HTS: inactive; MCL1 BIM primary: inactive

Results for Cc1ccc(C(=O)Nc2nc(-c3ccc([N+](=O)[O-])cc3)cs2)o1 ?
Mcl1 Noxa PPI: 65; Pemphigus Ab inh: inactive; Mcl-1 Bim block: inactive; Mcl1-Bid inh: 56; T cell HTS: inactive; MCL1 BIM primary: inactive

How did CC(=O)N=c1c(C#N)cc2c(=O)n3cccc(C)c3nc2n1CCCOC(C)C do in these assays?
Mcl1 Noxa PPI: inactive; Pemphigus Ab inh: inactive; Mcl1-Bid inh: inactive; T cell HTS: inactive; MCL1 BIM primary: inactive

How did CC1N(C)c2cccc3cccc(c23)N1C do in these assays?
Mcl1 Noxa PPI: 62.7; Pemphigus Ab inh: inactive; Mcl-1 Bim block: inactive; Mcl1-Bid inh: inactive; T cell HTS: inactive; MCL1 BIM primary: inactive

Results for O=C(c1cccc(S(=O)(=O)N2CCc3ccccc3C2)c1)N1CCN(c2ccc(O)cc2)CC1 ?
Mcl1 Noxa PPI: 57; Pemphigus Ab inh: inactive; Mcl-1 Bim block: inactive; Mcl1-Bid inh: inactive; T cell HTS: inactive; MCL1 BIM primary: inactive

How did Cc1ccc(Sc2cc(C(=O)NCCN(C)C)c3ccccc3n2)cc1 do in these assays?
Pemphigus Ab inh: inactive; T cell HTS: inactive; MCL1 BIM primary: inactive

What do the screens show for `Cc1ccc(S(=O)(=O)N(C)C)cc1NC(=O)COC(=O)CCNS(=O)(=O)c1ccccc1`?
Pemphigus Ab inh: inactive

Results for O=C(CCS(=O)(=O)c1ccccc1)Nc1ccccc1-c1nc2ccccc2s1 ?
Mcl1 Noxa PPI: inactive; Pemphigus Ab inh: inactive; Mcl-1 Bim block: inactive; Mcl1-Bid inh: 75.4; T cell HTS: inactive; MCL1 BIM primary: inactive

What do the screens show for `COc1cc(/C=N/NC(=S)Nc2cccc(C(=O)O)c2)ccc1O`?
Mcl1 Noxa PPI: inactive; Pemphigus Ab inh: inactive; Mcl-1 Bim block: inactive; Mcl1-Bid inh: inactive; T cell HTS: inactive; MCL1 BIM primary: inactive

What do the screens show for `Cc1cc(C)cc(NC(=O)Oc2ccccc2N2CCCCC2)c1`?
Mcl1 Noxa PPI: 51; Pemphigus Ab inh: inactive; Mcl1-Bid inh: inactive; T cell HTS: inactive; MCL1 BIM primary: inactive

How did CCN(CC)c1ccc(NC(=O)/C=C\c2ccccc2Cl)cc1 do in these assays?
Mcl1 Noxa PPI: 91; Pemphigus Ab inh: inactive; Mcl-1 Bim block: inactive; Mcl1-Bid inh: inactive; T cell HTS: inactive; MCL1 BIM primary: inactive

Results for CC(C)(C)c1ccc(NC(=O)C2=CN3CCS(=O)(=O)N=C3C=C2)cc1 ?
T cell HTS: inactive; MCL1 BIM primary: inactive

Results for CSc1nc(C)cc(OCCO)n1 ?
Mcl1 Noxa PPI: inactive; Pemphigus Ab inh: inactive; Mcl-1 Bim block: inactive; Mcl1-Bid inh: inactive; T cell HTS: inactive; MCL1 BIM primary: inactive

Results for CCOc1ccccc1C(=O)Nc1cc(C(=O)NCCc2ccccc2)ccc1Cl ?
Mcl1 Noxa PPI: inactive; Pemphigus Ab inh: 78.7; Mcl-1 Bim block: inactive; Mcl1-Bid inh: inactive; T cell HTS: inactive; MCL1 BIM primary: inactive

Results for COc1ccc(C(=O)NC2CCc3ccccc32)cc1OC1CCN(C(C)=O)CC1 (centres undefined) ?
Pemphigus Ab inh: inactive; T cell HTS: inactive; MCL1 BIM primary: inactive

How did CCCCCC(=O)N1C[C@H](O)[C@@H](n2cc(-c3ccc(F)cc3)nn2)C[C@@H]1c1ccc(C)cc1 do in these assays?
Pemphigus Ab inh: inactive

How did C=C1[C@H](C)CN[C@H]1CCO do in these assays?
Pemphigus Ab inh: inactive

What do the screens show for `COCCSc1nnc(NC(=O)Cc2cccs2)s1`?
Mcl1 Noxa PPI: inactive; Pemphigus Ab inh: inactive; Mcl-1 Bim block: inactive; Mcl1-Bid inh: inactive; T cell HTS: inactive; MCL1 BIM primary: inactive

How did CCc1nc(-c2ccccc2)c2ccccn12 do in these assays?
Mcl1 Noxa PPI: 62; Mcl-1 Bim block: inactive; Mcl1-Bid inh: inactive; T cell HTS: inactive; MCL1 BIM primary: inactive

What do the screens show for `CC1CCN(C(=O)CN2C(=O)NC(C)(c3ccc4ccccc4c3)C2=O)CC1` (centres undefined)?
T cell HTS: inactive

What do the screens show for `Cc1ccc(NC(=O)CCC(=O)c2ccccc2)cc1`?
Pemphigus Ab inh: 71

How did O=C(c1ccccc1CCc1ccccc1)N1CCOCC1 do in these assays?
Mcl1 Noxa PPI: inactive; Pemphigus Ab inh: inactive; Mcl-1 Bim block: inactive; Mcl1-Bid inh: 57; T cell HTS: inactive; MCL1 BIM primary: inactive

How did CC(C)(C)NC(=O)c1sccc1C(=O)O do in these assays?
Mcl1 Noxa PPI: 54; Pemphigus Ab inh: inactive; Mcl-1 Bim block: inactive; Mcl1-Bid inh: 90; T cell HTS: inactive; MCL1 BIM primary: inactive

What do the screens show for `O=C(CSc1ccc2ccccc2c1)N1CCN(c2ccc(O)cc2)CC1`?
Mcl1 Noxa PPI: 60; Pemphigus Ab inh: inactive; Mcl1-Bid inh: inactive; T cell HTS: inactive; MCL1 BIM primary: inactive

Results for Cc1ccc(N)cc1NC(=O)CN1CCOCC1 ?
Pemphigus Ab inh: inactive; T cell HTS: inactive; MCL1 BIM primary: inactive

What do the screens show for `Cc1oc(S(=O)(=O)N2CCCCC2)cc1NC(=O)Nc1ccc(F)cc1`?
Mcl1 Noxa PPI: inactive; Pemphigus Ab inh: 91; Mcl1-Bid inh: inactive; T cell HTS: inactive; MCL1 BIM primary: inactive

How did CCOC(=O)c1c(CSc2ccsc2)n(C)c2cc(Br)c(O)c(CN(C)C)c12 do in these assays?
Mcl1 Noxa PPI: 60; Pemphigus Ab inh: inactive; Mcl1-Bid inh: inactive; T cell HTS: inactive; MCL1 BIM primary: inactive

High-throughput results from PubChem.
